Activity calls are given as the source filed them. The rule behind the calls is not given here. Positions of bridges follow the written chain, without caps; N, C: chain ends. Non-standard residues stand in square brackets, D forms with d. Residues, ends and D or L forms follow the SMILES beside them. Phe(4-CH2NHiPr) = CC(C)NCc1ccc(C[C@H](N)C(=O)O)cc1
Tests used:
[1] = biological target: Somatostatin receptor type 3 (Homo sapiens, UniProt P32745); assay: Displacement of [125I]LTT-SRIF-28 from human sst3 receptor by autoradiography
Method in brief: (§1)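 Competition autoradiography on 20-μm cryostat sections of membrane pellets from cells expressing each cloned receptor. Buffer was 170 mM Tris-HCl pH 8.2 with 1% BSA, bacitracin and 10 mM MgCl2. Cold washes, 1-week film exposure, image quantification against isotope standards, IC50 derived.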

[2] = biological target: T1, Somatostatin receptor type 1 (Homo sapiens, UniProt P30872); assay: Displacement of [125I]LTT-SRIF-28 from human sst1 receptor by autoradiography; method in brief: as §1
[3] = biological target: Somatostatin receptor type 2 (Homo sapiens, UniProt P30874); assay: Displacement of [125I]LTT-SRIF-28 from human sst2 receptor by autoradiography; method in brief: as §1
[4] = biological target: Somatostatin receptor type 5 (Homo sapiens, UniProt P35346); assay: Displacement of [125I]LTT-SRIF-28 from human sst5 receptor by autoradiography; method in brief: as §1
[5] = biological target: T1, Somatostatin receptor type 1; assay: Agonist activity at human sst1 receptor expressed in Chinese hamster CCL39 cells by luciferase reporter gene assay relative to somatostatin-14; format: functional, cell-based
[6] = biological target: Somatostatin receptor type 4 (Homo sapiens, UniProt P31391); assay: Displacement of [125I]LTT-SRIF-28 from human sst4 receptor by autoradiography
Somatostatin receptor type 4, sequence (P31391 whole entry): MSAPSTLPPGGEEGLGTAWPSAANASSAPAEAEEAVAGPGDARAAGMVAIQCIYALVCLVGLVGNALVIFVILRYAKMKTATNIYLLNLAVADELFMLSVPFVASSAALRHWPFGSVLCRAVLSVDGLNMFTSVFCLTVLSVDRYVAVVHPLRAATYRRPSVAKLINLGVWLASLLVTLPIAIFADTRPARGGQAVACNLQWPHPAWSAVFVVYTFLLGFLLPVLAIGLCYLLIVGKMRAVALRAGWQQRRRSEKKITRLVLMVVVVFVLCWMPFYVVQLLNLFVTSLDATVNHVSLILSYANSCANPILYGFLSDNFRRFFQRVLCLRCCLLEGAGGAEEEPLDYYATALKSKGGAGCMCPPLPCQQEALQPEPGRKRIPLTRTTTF

Somatostatin receptor type 5, sequence (P35346 whole entry): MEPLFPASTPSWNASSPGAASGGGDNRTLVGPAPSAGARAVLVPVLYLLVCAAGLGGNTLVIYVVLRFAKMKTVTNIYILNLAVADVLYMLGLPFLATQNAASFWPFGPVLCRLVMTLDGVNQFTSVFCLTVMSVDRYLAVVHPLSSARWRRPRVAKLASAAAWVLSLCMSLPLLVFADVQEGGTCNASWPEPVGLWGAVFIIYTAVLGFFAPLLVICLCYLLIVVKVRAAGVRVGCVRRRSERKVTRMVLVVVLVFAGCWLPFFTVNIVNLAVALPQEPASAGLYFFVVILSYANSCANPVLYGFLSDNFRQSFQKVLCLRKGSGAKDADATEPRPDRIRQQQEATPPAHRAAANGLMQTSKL
Somatostatin receptor type 2, sequence (P30874 whole entry): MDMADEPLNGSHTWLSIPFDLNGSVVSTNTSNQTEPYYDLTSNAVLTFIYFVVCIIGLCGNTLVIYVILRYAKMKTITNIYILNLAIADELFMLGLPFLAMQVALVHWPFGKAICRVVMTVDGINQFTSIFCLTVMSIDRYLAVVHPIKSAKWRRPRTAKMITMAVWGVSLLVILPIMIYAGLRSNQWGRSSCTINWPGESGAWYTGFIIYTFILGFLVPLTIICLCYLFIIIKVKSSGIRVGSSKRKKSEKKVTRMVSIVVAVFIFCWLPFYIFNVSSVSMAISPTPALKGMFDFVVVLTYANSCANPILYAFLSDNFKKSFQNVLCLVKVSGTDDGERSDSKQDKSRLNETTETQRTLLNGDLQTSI
Somatostatin receptor type 3, sequence (P32745 whole entry): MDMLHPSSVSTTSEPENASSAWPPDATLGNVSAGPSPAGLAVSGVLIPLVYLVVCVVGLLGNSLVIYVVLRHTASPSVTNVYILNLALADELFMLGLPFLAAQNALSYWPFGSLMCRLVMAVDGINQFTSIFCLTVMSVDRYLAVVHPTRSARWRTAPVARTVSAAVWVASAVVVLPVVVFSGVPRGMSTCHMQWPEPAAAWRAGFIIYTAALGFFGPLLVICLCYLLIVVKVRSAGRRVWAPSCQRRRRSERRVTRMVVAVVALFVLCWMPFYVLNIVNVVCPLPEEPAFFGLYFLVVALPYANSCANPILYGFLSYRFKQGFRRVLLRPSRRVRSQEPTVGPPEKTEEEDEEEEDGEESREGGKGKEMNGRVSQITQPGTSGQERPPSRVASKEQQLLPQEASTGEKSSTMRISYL
T1 sequence (P30872 whole entry): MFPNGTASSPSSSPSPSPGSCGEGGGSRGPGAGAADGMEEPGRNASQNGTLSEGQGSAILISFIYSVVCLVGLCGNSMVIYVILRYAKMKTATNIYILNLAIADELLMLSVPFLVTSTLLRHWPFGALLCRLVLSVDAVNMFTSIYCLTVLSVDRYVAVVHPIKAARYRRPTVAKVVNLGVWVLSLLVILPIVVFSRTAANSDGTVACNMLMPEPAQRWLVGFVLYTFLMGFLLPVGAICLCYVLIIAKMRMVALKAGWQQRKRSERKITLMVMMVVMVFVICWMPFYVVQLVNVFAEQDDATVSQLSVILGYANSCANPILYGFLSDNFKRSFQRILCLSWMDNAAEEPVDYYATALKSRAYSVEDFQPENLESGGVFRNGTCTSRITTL

| SMILES | IC50 [1] [nM] | IC50 [2] [nM] | IC50 [3] [nM] | IC50 [4] [nM] | Activity [5] | IC50 [6] [nM] | EC50 [5] [nM] |
| --- | --- | --- | --- | --- | --- | --- | --- |
| CC(C)NCc1ccc(C[C@@H]2NC(=O)[C@@H](N(C)C(=O)c3ccc4ccccc4c3)NC(=O)[C@H](Cc3ccccc3)NC(=O)[C@@H](N)CSSC[C@@H](C(=O)N[C@H](C(N)=O)[C@@H](C)O)NC(=O)[C@H](Cc3ccccc3)NC2=O)cc1 | 681 | 1 | > 1000 | > 1000 | Active | 95 | 3.9 |
| C[C@@H](O)[C@H](NC(=O)[C@@H]1CSSC[C@H](NC(=O)[C@H](N)Cc2ccccc2)C(=O)N[C@@H](Cc2ccccc2)C(=O)N[C@H](Cc2c[nH]c3ccccc23)C(=O)N[C@@H](CCCCN)C(=O)N[C@@H]([C@@H](C)O)C(=O)N1)C(N)=O |  | > 1000 |  |  |  |  |  |
| CC(C)NCc1ccc(C[C@@H]2NC(=O)[C@@H](N(C)C(=O)c3ccc4ccccc4c3)NC(=O)[C@H](Cc3ccccc3)NC(=O)[C@H](Cc3ccccc3)NC(=O)[C@H](CCCCN)NC(=O)[C@@H](N)CSSC[C@@H](C(=O)O)NC(=O)[C@H](CO)NC(=O)[C@H]([C@@H](C)O)NC(=O)[C@H](Cc3ccc(O)cc3)NC(=O)[C@H]([C@@H](C)O)NC2=O)cc1 | > 1000 | 3.3 | > 1000 | > 1000 |  | 562 |  |
| CC(C)NCc1ccc(C[C@@H]2NC(=O)[C@@H](Cc3c[nH]c4ccccc34)NC(=O)[C@H](Cc3ccccc3)NC(=O)[C@H](Cc3ccccc3)NC(=O)[C@H](CCCCN)NC(=O)[C@@H](N)CSSC[C@@H](C(=O)O)NC(=O)[C@H](Cc3ccccc3)NC(=O)[C@H]([C@@H](C)O)NC2=O)cc1 (H-CKFF[dW][Phe(4-CH2NHiPr)]TFC-OH; disulfide 1-9) | 789 | 189 | > 1000 | > 1000 |  | 932 |  |
| CC(C)NCc1ccc(C[C@@H]2NC(=O)[C@@H](Cc3c[nH]c4ccccc34)NC(=O)[C@H](Cc3ccccc3)NC(=O)[C@@H](N)CSSC[C@@H](C(=O)N[C@H](C(N)=O)[C@@H](C)O)NC(=O)[C@H](Cc3ccccc3)NC2=O)cc1 (H-CF[dW][Phe(4-CH2NHiPr)]FCT-NH2; disulfide 1-6) | > 1000 | 108 | > 1000 | > 1000 |  |  |  |
| CC(C)NCc1ccc(C[C@@H]2NC(=O)[C@@H](N(C)C(=O)c3ccc4ccccc4c3)NC(=O)[C@H](Cc3ccccc3)NC(=O)[C@H](N)CSSC[C@@H](C(=O)N[C@@H](Cc3ccc4ccccc4c3)C(N)=O)NC(=O)[C@H](Cc3ccccc3)NC2=O)cc1 (single isomer, unassigned) |  |  |  |  | Active |  |  |
| CC(C)NCc1ccc(C[C@@H]2NC(=O)[C@H](N(C)C(=O)c3ccc4ccccc4c3)NC(=O)[C@H](Cc3ccccc3)NC(=O)[C@@H](N)CSSC[C@@H](C(N)=O)NC(=O)[C@H](Cc3ccc(O)cc3)NC2=O)cc1 | > 1000 | 530 | > 1000 | > 1000 |  | > 1000 |  |
| CC(C)NCc1ccc(C[C@@H]2NC(=O)[C@@H](Cc3c[nH]c4ccccc34)NC(=O)[C@H](Cc3ccccc3)NC(=O)[C@H](Cc3ccccc3)NC(=O)[C@H](CCCCN)NC(=O)[C@@H](NC(=O)[C@@H](N)Cc3ccc(O)cc3)CSSC[C@@H](C(=O)O)NC(=O)[C@H](CO)NC(=O)[C@H]([C@@H](C)O)NC(=O)[C@H](Cc3ccccc3)NC(=O)[C@H]([C@@H](C)O)NC2=O)cc1 (H-YCKFF[dW][Phe(4-CH2NHiPr)]TFTSC-OH; disulfide 2-12) | > 1000 |  | > 1000 |  | Active | > 1000 |  |
| CC(C)NCc1ccc(C[C@@H]2NC(=O)[C@@H](Cc3c[nH]c4ccccc34)NC(=O)[C@H](Cc3ccccc3)NC(=O)[C@H](Cc3ccccc3)NC(=O)[C@@H](N)CSSC[C@@H](C(=O)O)NC(=O)[C@H](Cc3ccccc3)NC(=O)[C@H]([C@@H](C)O)NC2=O)cc1 (H-CFF[dW][Phe(4-CH2NHiPr)]TFC-OH; disulfide 1-8) | > 1000 | > 1000 | > 1000 | > 1000 |  | > 1000 |  |
| CC(C)NCc1ccc(C[C@@H]2NC(=O)[C@@H](Cc3c[nH]c4ccccc34)NC(=O)[C@H](Cc3ccccc3)NC(=O)[C@H](Cc3ccccc3)NC(=O)[C@H](CCCCN)NC(=O)[C@@H](N)CSSC[C@@H](C(=O)O)NC(=O)[C@H](CO)NC(=O)[C@H]([C@@H](C)O)NC(=O)[C@H](Cc3ccc(O)c([125I])c3)NC(=O)[C@H]([C@@H](C)O)NC2=O)cc1 |  | 3.6 |  |  |  |  |  |
| CC(C)NCc1ccc(C[C@@H]2NC(=O)[C@H](N(C)C(=O)c3ccc4ccccc4c3)NC(=O)[C@H](Cc3ccccc3)NC(=O)[C@@H](NC(=O)[C@H](N)Cc3ccc(O)cc3)CSSC[C@@H](C(=O)N[C@H](C(N)=O)[C@@H](C)O)NC(=O)[C@H](Cc3ccccc3)NC2=O)cc1 | > 1000 |  | > 1000 | > 1000 |  | > 1000 |  |

Continued by falling IC50 [1], values first:

| IC50 [1] [nM] | IC50 [2] [nM] | IC50 [3] [nM] | IC50 [4] [nM] | Activity [5] | IC50 [6] [nM] | EC50 [5] [nM] | SMILES |
| --- | --- | --- | --- | --- | --- | --- | --- |
| 463 | 189 | > 1000 | > 1000 |  | > 1000 |  | CC(C)NCc1ccc(C[C@@H]2NC(=O)[C@H](N(C)C(=O)c3ccc4ccccc4c3)NC(=O)[C@H](Cc3ccccc3)NC(=O)[C@H](NC(=O)[C@@H](N)Cc3ccc(O)cc3)CSSC[C@@H](C(=O)N[C@@H](Cc3ccc4ccccc4c3)C(N)=O)NC(=O)[C@H](Cc3ccccc3)NC2=O)cc1 |
| 410 | 8.2 | > 1000 | > 1000 | Active | 270 |  | CC(C)NCc1ccc(C[C@@H]2NC(=O)[C@@H](N(C)C(=O)c3ccc4ccccc4c3)NC(=O)[C@H](Cc3ccccc3)NC(=O)[C@H](NC(=O)[C@@H](N)Cc3ccc(O)cc3)CSSC[C@@H](C(=O)N[C@@H](Cc3ccc4ccccc4c3)C(N)=O)NC(=O)[C@H](Cc3ccccc3)NC2=O)cc1 |
| 253 | 37 | > 1000 | > 1000 |  |  |  | CC(C)NCc1ccc(C[C@@H]2NC(=O)[C@H](N(C)C(=O)c3ccc4ccccc4c3)NC(=O)[C@H](Cc3ccccc3)NC(=O)[C@@H](N)CSSC[C@@H](C(=O)N[C@H](C(N)=O)[C@@H](C)O)NC(=O)[C@H](Cc3ccccc3)NC2=O)cc1 |
| 252 | 4.7 | > 1000 | > 1000 | Active |  |  | CC(C)NCc1ccc(C[C@@H]2NC(=O)[C@@H](N(C)C(=O)c3ccc4ccccc4c3)NC(=O)[C@H](Cc3ccccc3)NC(=O)[C@@H](N)CSSC[C@@H](C(N)=O)NC(=O)[C@H](Cc3ccc(O)cc3)NC2=O)cc1 |
| 158 |  | > 1000 | > 1000 |  | 27 |  | CC(C)NCc1ccc(C[C@@H]2NC(=O)[C@@H](N(C)C(=O)c3ccc4ccccc4c3)NC(=O)[C@H](Cc3ccccc3)NC(=O)[C@@H](NC(=O)[C@H](N)Cc3ccc(O)cc3)CSSC[C@@H](C(=O)N[C@H](C(N)=O)[C@@H](C)O)NC(=O)[C@H](Cc3ccccc3)NC2=O)cc1 |
| 150 | 31 | > 1000 | > 1000 |  | > 1000 |  | CC(C)NCc1ccc(C[C@@H]2NC(=O)[C@@H](Cc3c[nH]c4ccccc34)NC(=O)[C@H](Cc3ccccc3)NC(=O)[C@H](Cc3ccccc3)NC(=O)[C@H](CCCCN)NC(=O)[C@@H](N)CSSC[C@@H](C(=O)O)NC(=O)[C@H](CO)NC(=O)[C@H]([C@@H](C)O)NC(=O)[C@H](Cc3ccccc3)NC(=O)[C@H]([C@@H](C)O)NC2=O)cc1 (H-CKFF[dW][Phe(4-CH2NHiPr)]TFTSC-OH; disulfide 1-11) |
| 72 | 14 | > 1000 | > 1000 |  |  |  | CC(C)NCc1ccc(C[C@@H]2NC(=O)[C@@H](Cc3c[nH]c4ccccc34)NC(=O)[C@H](Cc3ccccc3)NC(=O)[C@@H](NC(=O)[C@H](N)Cc3ccccc3)CSSC[C@@H](C(=O)N[C@H](C(N)=O)[C@@H](C)O)NC(=O)[C@H](Cc3ccccc3)NC2=O)cc1 (H-[dF]CF[dW][Phe(4-CH2NHiPr)]FCT-NH2; disulfide 2-7) |
| 60 | 150 | > 1000 | > 1000 |  | > 1000 |  | CC(C)NCc1ccc(C[C@@H]2NC(=O)[C@@H](Cc3c[nH]c4ccccc34)NC(=O)[C@H](Cc3ccccc3)NC(=O)[C@@H](NC(=O)[C@@H](N)Cc3ccc(O)cc3)CSSC[C@@H](C(=O)N[C@H](C(N)=O)[C@@H](C)O)NC(=O)[C@H](Cc3ccccc3)NC(=O)[C@H]([C@@H](C)O)NC2=O)cc1 (H-YCF[dW][Phe(4-CH2NHiPr)]TFCT-NH2; disulfide 2-8) |

Source: ChEMBL document CHEMBL1151856, “Novel, potent, and radio-iodinatable somatostatin receptor 1 (sst1) selective analogues” (J Med Chem, 2009)
